Assay results: ChEMBL document CHEMBL1124476, “1-(2-aminoethyl)-6-aryl-4H- [1,2,4]triazolo[4,3-a][1,4]benzodiazepines with diuretic and natriuretic activity” (J Med Chem, 1989)

Assays:
[1] = Diuretic activity at 40 mg/kg (screening dose-94.6 umol/kg) in […] in a one stage experiment; T/C = urine vol of treated rats / urine vol of control rats; assay type: functional
Procedure, shortened: (§1)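 40 mg/kg given by gavage in 25 mL/kg 0.9% saline with 0.5% (carboxymethyl)cellulose. Four rats per agent, two per metabolism cage; 20 controls; 5 h urine. T/C = treated/control urine volume. Stage-1 T/C of 1.66 or more leads to stage 2; product T/C1·T/C2 of 3.34 or more counts as active.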

[2] = Diuretic activity at 40 mg/kg (screening dose 84 umol/kg) in […] in a one stage experiment; T/C = urine vol of treated rats / urine vol of control rats; assay type: functional; procedure, shortened: as §1
Rattus norvegicus [3] = species on record: Rattus norvegicus; experiment: […]; assay type: ADME, organism-based, Urine; parameters: dose 10 mg/kg, route oral; conditions: in vivo, po, 10 mg/kg
Procedure, shortened: (§2)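 Male Sprague-Dawley rats, about 160 g, fasted 24 h and water withheld 1 1/2 h beforehand; food and water withheld during the test. Dosing by gavage with 25 mL/kg 0.9% saline containing 0.5% (carboxymethyl)cellulose, agent dissolved or suspended. Three cages of two rats each per dose, held in metabolism cages. Urine collected over 5 h. Volume given in mL, Na+ in mequiv. Significance versus control at P < 0.05.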

Rattus norvegicus [4] = species on record: Rattus norvegicus; experiment: […]; assay type: ADME, organism-based, Urine; parameters: dose 100 mg/kg, route oral; conditions: in vivo, po, 100 mg/kg; procedure, shortened: as §2
Rattus norvegicus [5] = species on record: Rattus norvegicus; experiment: […]; assay type: ADME, organism-based, Urine; parameters: dose 3 mg/kg, route oral; conditions: in vivo, po, 3 mg/kg; procedure, shortened: as §2
Rattus norvegicus [6] = species on record: Rattus norvegicus; experiment: […]; assay type: ADME, organism-based, Urine; parameters: dose 0.3 mg/kg, route oral; conditions: in vivo, po, 0.3 mg/kg
Procedure, shortened: (§3)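 Dose-response test in male Sprague-Dawley rats of about 160 g, fasted 24 h, with water withheld 1½ h before and during the test. Each rat got a single gavage of 25 mL/kg 0.9% saline with 0.5% carboxymethylcellulose carrying the agent (0.3–100 mg/kg range). Rats were housed two per metabolism cage, and urine was collected for 5 h. Mean urine volume (mL) was compared with controls (P < 0.05).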

Rattus norvegicus [7] = species on record: Rattus norvegicus; experiment: […]; assay type: ADME, organism-based, Urine; parameters: dose 1 mg/kg, route oral; conditions: in vivo, po, 1 mg/kg; procedure, shortened: as §3
Rattus norvegicus [8] = experiment: Mean excretion of potassium in conscious rats at a dose of 10 mg/kg given orally; assay type: ADME, organism-based; parameters: dose 10 mg/kg, route oral; conditions: in vivo, po
Procedure, shortened: (§4)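 Secondary dose-response in male Sprague-Dawley rats (~160 g), fasted and hydrated as in the primary screen. Oral gavage at 0.3-100 mg/kg in 25 mL/kg saline/0.5% CMC, three cages of two rats per dose. Urine collected 5 h; Na, K, Cl, HCO3 measured. Values are mean excretion (mequiv), compared with controls at P < 0.05.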

Rattus norvegicus [9] = experiment: Mean excretion of potassium in conscious rats at a dose of 100 mg/kg given orally; assay type: ADME, organism-based; parameters: dose 100 mg/kg, route oral; conditions: in vivo, po; procedure, shortened: as §4
Rattus norvegicus [10] = experiment: Mean excretion of potassium in conscious rats at a dose of 3.0 mg/kg given orally; assay type: ADME, organism-based; parameters: dose 3 mg/kg, route oral; conditions: in vivo, po; procedure, shortened: as §4
Rattus norvegicus [11] = experiment: Mean excretion of potassium in conscious rats at a dose of 30 mg/kg given orally; assay type: ADME, organism-based; parameters: dose 30 mg/kg, route oral; conditions: in vivo, po; procedure, shortened: as §4
Rattus norvegicus [12] = experiment: Mean excretion of sodium in conscious rats at a dose of 0.3 mg/kg given orally; assay type: ADME, organism-based; parameters: dose 0.3 mg/kg, route oral; conditions: in vivo, po; procedure, shortened: as §2
Rattus norvegicus [13] = experiment: Mean excretion of […] in conscious rats at a dose of 1.0 mg/kg given orally; assay type: ADME, organism-based; parameters: dose 1 mg/kg, route oral; conditions: in vivo, po; procedure, shortened: as §2
Rattus norvegicus [14] = experiment: Mean excretion of sodium in conscious rats at a dose of 10 mg/kg given orally; assay type: ADME, organism-based; parameters: dose 10 mg/kg, route oral; conditions: in vivo, po; procedure, shortened: as §2
Rattus norvegicus [15] = experiment: Mean excretion of sodium in conscious rats at a dose of 100 mg/kg given orally; assay type: ADME, organism-based; parameters: dose 100 mg/kg, route oral; conditions: in vivo, po; procedure, shortened: as §2
Rattus norvegicus [16] = experiment: Mean excretion of sodium in conscious rats at a dose of 3.0 mg/kg given orally; assay type: ADME, organism-based; parameters: dose 3 mg/kg, route oral; conditions: in vivo, po; procedure, shortened: as §2
Rattus norvegicus [17] = experiment: Mean excretion of sodium in conscious rats at a dose of 30 mg/kg given orally; assay type: ADME, organism-based; parameters: dose 30 mg/kg, route oral; conditions: in vivo, po; procedure, shortened: as §2
Rattus norvegicus [18] = experiment: Mean excretion of chloride in conscious rats at a dose of 1.0 mg/kg given orally; assay type: ADME, organism-based; parameters: dose 1 mg/kg, route oral; conditions: in vivo, po; procedure, shortened: as §4
Rattus norvegicus [19] = experiment: Mean excretion of chloride in conscious rats at a dose of 10 mg/kg given orally; assay type: ADME, organism-based; parameters: dose 10 mg/kg, route oral; conditions: in vivo, po; procedure, shortened: as §4
Rattus norvegicus [20] = experiment: Mean excretion of chloride in conscious rats at a dose of 100 mg/kg given orally; assay type: ADME, organism-based; parameters: dose 100 mg/kg, route oral; conditions: in vivo, po; procedure, shortened: as §4
Rattus norvegicus [21] = experiment: Mean excretion of chloride in conscious rats at a dose of 30 mg/kg given orally; assay type: ADME, organism-based; parameters: dose 30 mg/kg, route oral; conditions: in vivo, po; procedure, shortened: as §4
Rattus norvegicus [22] = experiment: Mean excretion of chloride in conscious rats at a dose of 3.0 mg/kg given orally; assay type: ADME, organism-based; parameters: dose 3 mg/kg, route oral; conditions: in vivo, po; procedure, shortened: as §4
Rattus norvegicus [23] = experiment: Mean excretion of Cl- in conscious rats at a dose of 0.3 mg/kg given orally; assay type: ADME, organism-based, Urine; parameters: dose 0.3 mg/kg, route oral; conditions: in vivo, po; procedure, shortened: as §3
Rattus norvegicus [24] = experiment: Mean excretion of potassium in conscious rats at a dose of 1.0 mg/kg given orally; assay type: ADME, organism-based; parameters: dose 1 mg/kg, route oral; conditions: in vivo, po; procedure, shortened: as §4
Rattus norvegicus [25] = experiment: Mean excretion of potassium in conscious rats at a dose of 0.3 mg/kg given orally; assay type: ADME, organism-based; parameters: dose 0.3 mg/kg, route oral; conditions: in vivo, po; procedure, shortened: as §4
[26] = Diuretic activity at 40 mg/kg (screening dose-75 umol/kg) in […] in a two stage experiment; T/C1.2 = urine vol of treated rats / urine vol of control rats; assay type: functional; procedure, shortened: as §1
[27] = Diuretic activity at 40 mg/kg (screening dose-75 umol/kg) in […] in a one stage experiment; T/C = urine vol of treated rats / urine vol of control rats; assay type: functional; procedure, shortened: as §1
Rattus norvegicus [28] = species on record: Rattus norvegicus; experiment: […]; assay type: ADME, organism-based, Urine; parameters: dose 30 mg/kg, route oral; conditions: in vivo, po, 30 mg/kg; procedure, shortened: as §2
[29] = Diuretic activity at 40 mg/kg (screening dose-82.4 umol/kg) in […] in a one stage experiment; T/C = urine vol of treated rats / urine vol of control rats; assay type: functional; procedure, shortened: as §1
[30] = Diuretic activity at 40 mg/kg (screening dose-103.9 umol/kg) in […] in a one stage experiment; T/C = urine vol of treated rats / urine vol of control rats; assay type: functional; procedure, shortened: as §1
[31] = Diuretic activity at 40 mg/kg (screening dose-82.5 umol/kg) in […] in a one stage experiment; T/C = urine vol of treated rats / urine vol of control rats; assay type: functional; procedure, shortened: as §1
[32] = Diuretic activity at 40 mg/kg (screening dose 87.7 umol/kg) in […] in a two stage experiment; T/C1.2 = urine vol of treated rats / urine vol of control rats; assay type: functional; procedure, shortened: as §1
[33] = Diuretic activity at 40 mg/kg (screening dose-87.7 umol/kg) in […] in a one stage experiment; T/C = urine vol of treated rats / urine vol of control rats; assay type: functional; procedure, shortened: as §1

## CN(C)CC(CN(C)C)c1nnc2n1-c1ccc(Cl)cc1C(c1ccccc1)=NC2
[1]
  T/C 1: 1.22

## CN(C)CC(c1ccc(Cl)cc1)c1nnc2n1-c1ccc(Cl)cc1C(c1ccccc1)=NC2 (configuration not stated)
[2]
  T/C 1: 0.9

## CN(C)CC(c1ccccc1)c1nnc2n1-c1ccc(I)cc1C(c1ccccc1)=NC2 (configuration not stated)
Rattus norvegicus [3]
  Mean urine volume: 10.8 mL
Rattus norvegicus [4]
  Mean urine volume: 14.57 mL
Rattus norvegicus [5]
  Mean urine volume: 4.86 mL
Rattus norvegicus [6]
  Mean urine volume: 5.09 mL
Rattus norvegicus [7]
  Mean urine volume: 4.8 mL
Rattus norvegicus [8]
  Mean excretion of K+: 0.19 m equiv
Rattus norvegicus [9]
  Mean excretion of K+: 0.24 m equiv
Rattus norvegicus [10]
  Mean excretion of K+: 0.23 m equiv
Rattus norvegicus [11]
  Mean excretion of K+: 0.24 m equiv
Rattus norvegicus [12]
  Mean excretion of Na+: 0.75 m equiv
Rattus norvegicus [13]
  Mean excretion of Na+: 0.65 m equiv
Rattus norvegicus [14]
  Mean excretion of Na+: 1.64 m equiv
Rattus norvegicus [15]
  Mean excretion of Na+: 2.09 m equiv
Rattus norvegicus [16]
  Mean excretion of Na+: 0.66 m equiv
Rattus norvegicus [17]
  Mean excretion of Na+: 1.98 m equiv
Rattus norvegicus [18]
  Mean excretion of Cl-: 0.7 m equiv
Rattus norvegicus [19]
  Mean excretion of Cl-: 1.5 m equiv
Rattus norvegicus [20]
  Mean excretion of Cl-: 1.82 m equiv
Rattus norvegicus [21]
  Mean excretion of Cl-: 1.73 m equiv
Rattus norvegicus [22]
  Mean excretion of Cl-: 0.76 m equiv
Rattus norvegicus [23]
  Mean excretion of Cl-: 0.8 m equiv
Rattus norvegicus [24]
  Mean excretion of K+: 0.25 m equiv
Rattus norvegicus [25]
  Mean excretion of K+: 0.18 m equiv
[26]
  T/C 1.2: 9.39
[27]
  T/C 1: 3.26
Rattus norvegicus [28]
  Mean urine volume: 12.9 mL

## CN(C)CC(c1ccccc1)c1nnc2n1-c1ccc(S(C)(=O)=O)cc1C(c1ccccc1)=NC2 (configuration not stated)
[29]
  T/C 1: 0.7

## Clc1ccc2c(c1)C(c1ccccc1)=NCc1nnc(Cc3ccccc3)n1-2
[30]
  T/C 1: 0.96

## COC(CN(C)C)c1nnc2n1-c1ccc(Cl)cc1C(c1ccccc1)=NC2 (configuration not stated)
[31]
  T/C 1: 1.32

## CC1N=C(c2ccccc2)c2cc(Cl)ccc2-n2c1nnc2C(CN(C)C)c1ccccc1 (configuration not stated)
Rattus norvegicus [3]
  Mean urine volume: 7.53 mL
Rattus norvegicus [4]
  Mean urine volume: 10.66 mL
Rattus norvegicus [5]
  Mean urine volume: 4.96 mL
Rattus norvegicus [6]
  Mean urine volume: 3.97 mL
Rattus norvegicus [7]
  Mean urine volume: 4.39 mL
Rattus norvegicus [8]
  Mean excretion of K+: 0.22 m equiv
Rattus norvegicus [9]
  Mean excretion of K+: 0.21 m equiv
Rattus norvegicus [10]
  Mean excretion of K+: 0.24 m equiv
Rattus norvegicus [11]
  Mean excretion of K+: 0.24 m equiv
Rattus norvegicus [12]
  Mean excretion of Na+: 0.74 m equiv
Rattus norvegicus [13]
  Mean excretion of Na+: 0.82 m equiv
Rattus norvegicus [14]
  Mean excretion of Na+: 1.33 m equiv
Rattus norvegicus [15]
  Mean excretion of Na+: 2.04 m equiv
Rattus norvegicus [16]
  Mean excretion of Na+: 0.86 m equiv
Rattus norvegicus [17]
  Mean excretion of Na+: 1.65 m equiv
Rattus norvegicus [18]
  Mean excretion of Cl-: 0.86 m equiv
Rattus norvegicus [19]
  Mean excretion of Cl-: 1.33 m equiv
Rattus norvegicus [20]
  Mean excretion of Cl-: 1.9 m equiv
Rattus norvegicus [21]
  Mean excretion of Cl-: 1.64 m equiv
Rattus norvegicus [22]
  Mean excretion of Cl-: 0.91 m equiv
Rattus norvegicus [23]
  Mean excretion of Cl-: 0.82 m equiv
Rattus norvegicus [24]
  Mean excretion of K+: 0.19 m equiv
Rattus norvegicus [25]
  Mean excretion of K+: 0.24 m equiv
[32]
  T/C 1.2: 7.05
[33]
  T/C 1: 3.05
Rattus norvegicus [28]
  Mean urine volume: 9.56 mL
